The EternaBench riboswitch data

System: MS2 coat protein
Assay: apparent Kd, MS2 coat protein; higher = weaker binding; RNA-MaP array; FMN 200 µM where present
Method in brief: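 The apparent Kd comes from binding curves fitted cluster by cluster, filtered, and summarised as a median. Those curves followed SNAP-549-labelled MS2 coat protein from 0.7 or 1.5 nM, doubling to 3 µM, on Illumina sequencing-chip clusters where stalled E. coli RNA polymerase had transcribed the designs, without and then with constant ligand. The buffer was 100 mM Tris-HCl pH 7.5, 80 mM KCl, 4 mM MgCl2, BSA, DTT, yeast tRNA and Tween-20, and green signal was normalised to red-channel RNA signal and control-cluster median Fmax.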

[1] = designed as: OFF switch for flavin mononucleotide, no ligand
[2] = ligand present: flavin mononucleotide, designed as: OFF switch for flavin mononucleotide
[3] = designed as: ON switch for flavin mononucleotide, no ligand
[4] = ligand present: flavin mononucleotide, designed as: ON switch for flavin mononucleotide

Sequence	apparent Kd [1] [µM]	apparent Kd [2] [µM]	apparent Kd [3] [µM]	apparent Kd [4] [µM]
AUCAUGUGAGGAUAUGUGAUCAACCUUCUAUAUAGAUGAUGACAGAAGGCACAUGAGGAUCACCCAUGUAGAUC	0.0907	0.0218		
CGUCGGUGGCAGAAGGGACAGAGAUCCUCGCUGCCGGAUCGUCUUGCACAUGAGGAUCACCCAUGUCAGGAUAUGCCCAAGCGG	0.00535	0.00515		
GCGCGGUAAGGAUAUCUGCACGGAAACAUGAGGAUCACCCAUGUUCAGAUGAUUCUUAUAAGAGAAGGUACUGACA	0.0174	0.0191		
ACAUGGUAGUAGAAGGGUAUUACUUUAGAUACAACCAUUUGUUUAGUUUAUACAGGAUAUGCUUACAUGAGGAUCACCCAUGUU		0.00874		
UCUGCCGCCGUGAGGAUAUGCCCGCGCGCACGCGGGCAGAAGGCACAUGAGGAUCACCCAUGUCCCGCGGUUUU	0.0176	0.0381		
UUUUAGUAAGGAUAUGCGUAGAUCUCGGAAACGAGAUCUACGCAGAAGGUACAUGAGGAUCACCCAUGUAGAUU	0.0174	0.0223		
ACAUGAGGAUCACCCAUGUGGAGUGAAGAAGGUGGAUACUUAUGACUCUCCCAUGUACAUAGGACUGAGGAUAUUCUAAUAAUU			0.0312	0.0272
GCGCACUAAGUGAGGAUAUCGUUUAUUUUUAGGAUCGAGAAGGCACAUGAGGAUCACCCAUGUUUGACGUGCGC	0.0209	0.0141		
AUAAUUUUGUAGAAGGUACGUGAUUAGUCAAAGUAAGGAUAUACUGACAUGAGGAUCACCCAUGUUUUAAUAGUUAACAGUUCU			0.0129	0.00799
CGCACUUAGCGAGGAUAUGUAAAACAUGAGGAUCACCCAUGUGAUUUAGCUCCAAUUUUAAUGACACAGAAGGCGCUUAGUGCG	0.0222	0.0158		
GGAUGACAAAGUCAUCCUAUUCGAACAUGAGGAUCACCCAUGUAGGAUAUGCUAGUCAAAGACUAGCAGAAGGACAUGUGCCUU	0.0364	0.164		
AUACAUGAGGAUCACCCAUGUAAUUAAUUAAUUAAUAAGAUCAAGGAUAUCAGCUCGAAUAGAGCUGAGAAGGUGAUCACAUGU			0.24	0.266
GGAAAGAUGUUAGGAUAUGGCUUCCCGGUGAAGCCAGAAGGAACAUGAGGAUCACCCAUGUAAAGCGAGUGGCUCUUCUCUGGA	0.0186	0.0659		
CUGGUGUGAGGAUAUCAAAGACCUCGGGAUAGUAGCGAGGAUGAGAAGGCACAUGAGGAUCACCCAUGUAACAA	0.0209	0.0338		
CGUCCGUGGGUAGUGAUCGUACAUGAGGAUCACCCAUGUGGGAAGGAUAUGCAUGCACGUGGACAGCAGAAGGUCCCACAACAA	0.154	0.086		
UCAUUGAUUGUGAGGAUAUCGAUGUGAUGGUUUGUCGAGAAGGCACAUGAGGAUCACCCAUGUGGGUGUGGGCU	0.864	0.242		
UAAUUUUGUCAAGGAUAUGUAAUAUAGAUUUGUAAACAUGAGGAUCACCCAUGUAUAUGGUGGGAACAGAAGGUGAAUGGAGAA	0.196	0.171		
CUCAUGUGAGGAUAUCAGUAGUAAAAAAAAAAAAUUACUACUGAGAAGGCACAUGAGGAUCACCCAUGUGACUU	0.0348	0.0306		
AUCAGCUCGUCAGGAUAUACGUCACUGCUUCGGCAGUGUGGUAAGAUCACAUGAGGAUCACCCAUGUAGAAGGGACGAGCUGAG	0.0132	0.26		
UGGUACAUGGGAGGAUAUCAUGAACUUACAUGAGGAUCACCCAUGUCGAUGGAGACAUCGGAGAUUGAGAAGGCCCAUGUACCU			0.0776	0.0224
GCGUAAGAACAGAAGGGUAGACAUGAGGAUCACCCAUGUAAACAUGGAUGCAGGAUAUGUUAUAAUUGAGAUUCAUAAAUUCGC			0.13	0.106

Sequence	apparent Kd [1] [µM]	apparent Kd [2] [µM]	apparent Kd [3] [µM]	apparent Kd [4] [µM]
UAGUUUUAGCGAGGAUAUCGUAUGUUUAAUUUUUUAUAUUGUUUACAUGAGGAUCACCCAUGUUACGAGAAGGCGCAUGGGAUU			0.388	0.1
CGCUACUACCAGAAGGACAUGAGGAUCACCCAUGUAGGAUAUGGGUUACAAGUACCAGUGUAAAGAAACUACGCUACGUAUGCG			0.0366	0.00784
CAAACAACACAGAAGGCCACGAAGUCCAUGGGUGGAGGAUAUGUGUUAGCUCUGACAUGAGGAUCACCCAUGUCUACGUGAGCU			0.0055	0.00527
UUUAUAAAGAUAGGAUAUUGUAUAAUAAUUUAAUAAGAAGGAUCACACAUGAGGAUCACCCAUGUAUGAGGAUCACCCAUGUAU	0.0197	0.0203		
GGCCCGUAAGGAUAUAAUGCUCAGGUGAAAACCGAGCUCCGUUAGAAGGUACAUGAGGAUCACCCAUGUGAUCG	0.107	0.124		
UGUAGGAGCAGAGGAUAUUACAUGAGGAUCACCCAUGUAUGAACCAAUAGCUGGAAACAGCAAUGUAAGAAGGCUGCUCCGACA	0.0122	0.187		
CAACCGUUGCAGAAGGUUAAAUAAUUUCUCAUCUUGUUUACAUGAGGAUCACCCAUGUAUUUGUUGAAGGAUAUGCAAGGGUUG	0.00696	0.0066		
GUAGCAAUCGGAGGAUAUGGGUUAUACAUGAGGAUCACCCAUGUUAAUUUACUAGAAGGCCGAUUGCUACAAGAGCGAAAGCUC			0.0108	0.0057
UCAUGUCCUGAGGAUAUGUAGCGGAUAAACGCAACAGAAGGCAGGACAUGAGGAUCACCCAUGUGUGCCUUCUA	0.0966	0.0142		
AUUUAAUUUAAUAAGAUCACAUGAGGAUCACCCAUGUAUAUAUAGGAUAUCAGCUCGAUUAGAGCUGAGAAGGAUAUAUACUAU	0.383	0.322		
UGCGCUGAGGGAGGAUAUGACAUGAGGAUCACCCAUGUGAUAGGUUUCUUGUCAGAAGGCCCGCGUGUACCGAAUUAGGUUCGC	0.0556	0.404		
GGAAAACAUGAGGAUCACCCAUGUGAGGAUAUCGAUGUCCAAGAAAAAGUGCGGGACUCGAGAAGGCACUUGGA	0.0589	0.0368		
CCAGCAAAAGUGAGGAUAUGCUGGUCCUUGGAUCAGCAGAAGGCACAUGAGGAUCACCCAUGUCGUGGAGCUGG	0.0262	0.0553		
UGAUCGAGAGAUCUUAGAUUCUGGUAGGAUAUACAUUAUGUUAAAAUUACAUGAGGAUCACCCAUGUAGAAGGACUAGAGUCUA	0.00613	0.00912		
AAAUUAAGAAGAGGAUAUUGACAUGAGGAUCACCCAUGUAUUUGGGAGUGUUUACUGAAUUCUUACGAGAAGGUUUACGAACUU	0.278	0.211		
GCACUGGAUGUAGGAUAUCAGGACGAUAAGUCCUGAGAAGGACAUGAGGAUCACCCAUGUCUAAUAAACCAGUGCUAUAAUAUA	0.0144	0.0189		
UAUAGGCUAGGAUAUACAACACUUGGUUCAGAUGUUUGAAGACAUGAGGAUCACCCAUGUAGAAGGAGCAUUCA	0.0335	0.0763		
CCGCGGCGUGCAGGAUAUGUUACGAUACCUCGGACAGAAGGGCACAUGAGGAUCACCCAUGUAAUAUAUAUGGAACAUAUAUAG	0.0338	0.0533		
UUAGUAUUGCAAGGAUAUGUUUAUGAUAUUUUUCCUCUUACAUGAGGAUCACCCAUGUUUAACUUACAGAAGGUGCUAUGAUUU	0.575	1.03		
CUUUUGUGAGGAUAUUAGUAGUAAAUAAAUAAAAUUUCUACUGAGAAGGCACAUGAGGAUCACCCAUGUUCCUC	0.0319	0.182		
UUUAUAAAUUAGAAGGCGAGAUGAAUUACAAUAGACAUGAGGAUCACCCAUGUGUACCCAUGUCUUGAGGAUAUAGUCAUAUAU			0.132	0.048
